According to ChEMBL document CHEMBL1144940 (J Med Chem, 2003):
Bridge positions count the residues as written; N and C are the ends. Square brackets hold non-standard residues; d marks the D form. Peptide text beside a SMILES is read from it. d2Nal = N[C@H](Cc1ccc2ccccc2c1)C(=O)O; Pen = CC(C)(S)[C@H](N)C(=O)O; Nle = CCCC[C@H](N)C(=O)O

Experiments:
Melanocortin receptor 4 [1] = target: T1, Melanocortin receptor 4 (Homo sapiens, UniProt P32245); assay: Intracellular cAMP accumulation in Melanocortin 4 receptor functional assay.
Melanocortin receptor 5 [2] = target: T2, Melanocortin receptor 5 (Homo sapiens, UniProt P33032); assay: Binding affinity against human Melanocortin 5 receptor by gamma-MCH displacement.
In short: (§1)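 Competition binding on intact HEK293 cells stably expressing the human receptor, seeded 50000 cells/well 48 h earlier. Lysates were gamma-counted. Ki came from competition curves; mean of duplicate experiments in triplicate.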

Melanocortin receptor 3 [3] = target: T3, Melanocortin receptor 3 (Homo sapiens, UniProt P41968); assay: Binding affinity against human Melanocortin 3 receptor by gamma-MCH displacement.; in short: as §1
Melanocortin receptor 3 [4] = target: T3, Melanocortin receptor 3; assay: Intracellular cAMP accumulation in human Melanocortin 3 receptor functional assay.
Melanocortin receptor 4 [5] = target: T1, Melanocortin receptor 4; assay: Binding affinity against Melanocortin 4 receptor by gamma-MCH displacement.; in short: as §1
Melanocortin receptor 5 [6] = target: T2, Melanocortin receptor 5; assay: Intracellular cAMP accumulation in human Melanocortin 5 receptor functional assay.
Melanocortin receptor 4 [7] = target: T1, Melanocortin receptor 4; assay: Agonist activity against human Melanocortin 4 receptor at 10 uM
Melanocortin receptor 3 [8] = target: T3, Melanocortin receptor 3; assay: Agonist activity against human Melanocortin 3 receptor at 10 uM

T3 sequence (P41968 whole entry): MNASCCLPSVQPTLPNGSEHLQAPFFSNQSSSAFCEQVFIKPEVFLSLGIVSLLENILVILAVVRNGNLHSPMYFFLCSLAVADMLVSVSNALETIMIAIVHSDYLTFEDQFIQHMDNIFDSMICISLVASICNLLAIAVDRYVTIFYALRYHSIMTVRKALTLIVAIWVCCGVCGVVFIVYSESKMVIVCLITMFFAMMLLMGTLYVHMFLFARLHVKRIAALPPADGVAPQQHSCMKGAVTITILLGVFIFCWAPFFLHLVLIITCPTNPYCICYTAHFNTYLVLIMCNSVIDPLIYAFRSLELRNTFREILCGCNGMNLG
T2 sequence (P33032 whole entry): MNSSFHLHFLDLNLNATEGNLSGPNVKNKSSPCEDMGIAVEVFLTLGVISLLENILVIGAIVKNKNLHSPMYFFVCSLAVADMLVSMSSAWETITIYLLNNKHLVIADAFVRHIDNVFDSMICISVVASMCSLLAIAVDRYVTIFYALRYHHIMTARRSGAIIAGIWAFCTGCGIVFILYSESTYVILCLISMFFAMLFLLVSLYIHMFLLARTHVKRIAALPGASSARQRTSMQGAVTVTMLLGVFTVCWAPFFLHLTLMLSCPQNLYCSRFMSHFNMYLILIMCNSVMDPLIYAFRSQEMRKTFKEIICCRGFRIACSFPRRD
T1 sequence (P32245 whole entry): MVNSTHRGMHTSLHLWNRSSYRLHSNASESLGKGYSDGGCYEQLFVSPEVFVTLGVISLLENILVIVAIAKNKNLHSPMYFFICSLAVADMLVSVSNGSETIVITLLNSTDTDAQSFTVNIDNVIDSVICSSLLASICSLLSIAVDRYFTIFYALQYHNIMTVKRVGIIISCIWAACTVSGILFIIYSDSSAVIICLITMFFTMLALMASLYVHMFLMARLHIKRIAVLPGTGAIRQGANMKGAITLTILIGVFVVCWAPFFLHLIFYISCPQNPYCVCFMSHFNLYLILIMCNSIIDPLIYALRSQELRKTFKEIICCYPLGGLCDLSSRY

SMILES: CCCC[C@H](NC(=O)[C@@H](NC(=O)[C@@H](N)Cc1ccc(O)cc1)C(C)C)C(=O)N[C@H]1CSSC[C@@H](C(=O)N[C@@H](CCCNC(=N)N)C(=O)N[C@@H](Cc2ccccc2)C(=O)NCC(N)=O)NC(=O)[C@H](Cc2c[nH]c3ccccc23)NC(=O)[C@H](CCCNC(=N)N)NC(=O)[C@H](Cc2ccccc2)NC(=O)[C@H](Cc2cnc[nH]2)NC1=O
- EC50 (Melanocortin receptor 4 [1]): 170 nM
- Ki (Melanocortin receptor 5 [2]): 27 nM
- Ki (Melanocortin receptor 3 [3]): 6.8 nM
- EC50 (Melanocortin receptor 3 [4]): 4.2 nM
- Ki (Melanocortin receptor 4 [5]): 2.5 nM
- EC50 (Melanocortin receptor 5 [6]): 3.2 nM

SMILES: CCCC[C@H](NC(=O)[C@@H](NC(=O)[C@@H](N)Cc1ccc(O)cc1)C(C)C)C(=O)NCC(=O)NC(C)(C)C(=O)N[C@@H](Cc1ccccc1)C(=O)N[C@@H](CCCN=C(N)N)C(=O)N[C@H](Cc1ccc2ccccc2c1)C(=O)N[C@@H](CC(=O)O)C(=O)N[C@@H](CCCN=C(N)N)C(=O)N[C@@H](Cc1ccccc1)C(=O)NCC(N)=O
- EC50 (Melanocortin receptor 4 [1]): > 10000 nM
- Ki (Melanocortin receptor 5 [2]): 120 nM
- Ki (Melanocortin receptor 3 [3]): 3400 nM
- EC50 (Melanocortin receptor 3 [4]): > 10000 nM
- Ki (Melanocortin receptor 4 [5]): 4800 nM
- EC50 (Melanocortin receptor 5 [6]): 1.8 nM

SMILES: CCCC[C@H](NC(=O)[C@@H](NC(=O)[C@@H](N)Cc1ccc(O)cc1)C(C)C)C(=O)N[C@@H]1C(=O)N[C@@H](Cc2c[nH]cn2)C(=O)N[C@@H](Cc2ccccc2)C(=O)N[C@@H](CCCN=C(N)N)C(=O)N[C@@H](Cc2c[nH]c3ccccc23)C(=O)N[C@H](C(=O)N[C@@H](CCCN=C(N)N)C(=O)N[C@@H](Cc2ccccc2)C(=O)NCC(N)=O)CSSC1(C)C (H-YV[Nle][Pen]HFRWCRFG-NH2; disulfide 4-9)
- EC50 (Melanocortin receptor 4 [1]): 200 nM
- Ki (Melanocortin receptor 5 [2]): 150 nM
- Ki (Melanocortin receptor 3 [3]): 150 nM
- EC50 (Melanocortin receptor 3 [4]): 19 nM
- Ki (Melanocortin receptor 4 [5]): > 10000 nM
- EC50 (Melanocortin receptor 5 [6]): 74 nM

SMILES: CCCC[C@H](NC(=O)[C@@H](NC(=O)[C@@H](N)Cc1ccc(O)cc1)C(C)C)C(=O)N[C@@H]1CSSC[C@@H](C(=O)N[C@@H](CCCNC(=N)N)C(=O)N[C@@H](Cc2ccccc2)C(=O)NCC(N)=O)NC(=O)[C@H](Cc2c[nH]c3ccccc23)NC(=O)[C@H](CCCNC(=N)N)NC(=O)[C@H](Cc2ccccc2)NC(=O)[C@H](Cc2cnc[nH]2)NC1=O
- EC50 (Melanocortin receptor 4 [1]): 360 nM
- Ki (Melanocortin receptor 5 [2]): 210 nM
- Ki (Melanocortin receptor 3 [3]): 1600 nM
- EC50 (Melanocortin receptor 3 [4]): 210 nM
- Ki (Melanocortin receptor 4 [5]): 1200 nM
- EC50 (Melanocortin receptor 5 [6]): 140 nM

SMILES: CC(C)[C@H](NC(=O)[C@@H](N)Cc1ccc(O)cc1)C(=O)N[C@@H]1C(=O)NCC(=O)N[C@@H](Cc2cnc[nH]2)C(=O)N[C@@H](Cc2ccccc2)C(=O)N[C@@H](CCCNC(=N)N)C(=O)N[C@@H](Cc2c[nH]c3ccccc23)C(=O)N[C@H](C(=O)N[C@@H](CCCNC(=N)N)C(=O)N[C@@H](Cc2ccccc2)C(=O)NCC(N)=O)CSSC1(C)C
- EC50 (Melanocortin receptor 4 [1]): > 10000 nM
- Ki (Melanocortin receptor 5 [2]): 1700 nM
- Ki (Melanocortin receptor 3 [3]): 150 nM
- EC50 (Melanocortin receptor 3 [4]): 400 nM
- Ki (Melanocortin receptor 4 [5]): 12 nM
- EC50 (Melanocortin receptor 5 [6]): > 10000 nM

SMILES: CC(C)[C@H](NC(=O)[C@@H](N)Cc1ccc(O)cc1)C(=O)N[C@H]1CSSC[C@@H](C(=O)N[C@@H](CCCN=C(N)N)C(=O)N[C@@H](Cc2ccccc2)C(=O)NCC(N)=O)NC(=O)[C@H](Cc2c[nH]c3ccccc23)NC(=O)[C@H](CCCN=C(N)N)NC(=O)[C@H](Cc2ccccc2)NC(=O)[C@H](Cc2c[nH]cn2)NC(=O)CNC1=O
- EC50 (Melanocortin receptor 4 [1]): 9 nM
- Ki (Melanocortin receptor 5 [2]): 210 nM
- Ki (Melanocortin receptor 3 [3]): 68 nM
- EC50 (Melanocortin receptor 3 [4]): 36 nM
- Ki (Melanocortin receptor 4 [5]): 22 nM
- EC50 (Melanocortin receptor 5 [6]): 450 nM

SMILES: CC(C)[C@H](NC(=O)[C@@H](N)Cc1ccc(O)cc1)C(=O)N[C@H]1CSSC[C@H](C(=O)N[C@@H](CCCN=C(N)N)C(=O)N[C@@H](Cc2ccccc2)C(=O)NCC(N)=O)NC(=O)[C@H](Cc2c[nH]c3ccccc23)NC(=O)[C@H](CCCN=C(N)N)NC(=O)[C@H](Cc2ccccc2)NC(=O)[C@H](Cc2c[nH]cn2)NC(=O)CNC1=O
- EC50 (Melanocortin receptor 4 [1]): > 10000 nM
- Ki (Melanocortin receptor 5 [2]): > 3900 nM
- Ki (Melanocortin receptor 3 [3]): > 10000 nM
- EC50 (Melanocortin receptor 3 [4]): > 10000 nM
- Ki (Melanocortin receptor 4 [5]): > 10000 nM
- EC50 (Melanocortin receptor 5 [6]): > 10000 nM

SMILES: CC(C)[C@H](NC(=O)[C@@H](N)Cc1ccc(O)cc1)C(=O)NC1CSSCC(C(=O)N[C@@H](CCCN=C(N)N)C(=O)N[C@@H](Cc2ccccc2)C(=O)NCC(N)=O)NC(=O)[C@H](Cc2c[nH]c3ccccc23)NC(=O)[C@H](CCCN=C(N)N)NC(=O)[C@@H](Cc2ccccc2)NC(=O)[C@H](Cc2c[nH]cn2)NC(=O)CNC1=O (stereo in doubt)
- EC50 (Melanocortin receptor 4 [1]): 250 nM
- Activity (Melanocortin receptor 4 [7]): 46%
- Ki (Melanocortin receptor 5 [2]): > 3900 nM
- Ki (Melanocortin receptor 3 [3]): > 10000 nM
- EC50 (Melanocortin receptor 3 [4]): > 10000 nM
- Ki (Melanocortin receptor 4 [5]): 460 nM
- EC50 (Melanocortin receptor 5 [6]): > 10000 nM

SMILES: CCCC[C@H](NC(=O)[C@@H](NC(=O)[C@@H](N)Cc1ccc(O)cc1)C(C)C)C(=O)NCC(=O)N[C@@H](Cc1c[nH]cn1)C(=O)N[C@H](Cc1ccc2ccccc2c1)C(=O)N[C@@H](CCCN=C(N)N)C(=O)N[C@H](Cc1ccc2ccccc2c1)C(=O)N[C@@H](CC(=O)O)C(=O)N[C@@H](CCCN=C(N)N)C(=O)N[C@@H](Cc1ccccc1)C(=O)NCC(N)=O
- EC50 (Melanocortin receptor 4 [1]): 44 nM
- Activity (Melanocortin receptor 4 [7]): 100%
- Ki (Melanocortin receptor 5 [2]): > 4800 nM
- Ki (Melanocortin receptor 3 [3]): 12 nM
- Activity (Melanocortin receptor 3 [8]): 40%
- EC50 (Melanocortin receptor 3 [4]): 12 nM
- Ki (Melanocortin receptor 4 [5]): 4.6 nM
- EC50 (Melanocortin receptor 5 [6]): > 10000 nM

SMILES: CCCC[C@H](NC(=O)[C@@H](NC(=O)[C@@H](N)Cc1ccc(O)cc1)C(C)C)C(=O)N[C@H]1CC(=O)NCCCC[C@@H](C(=O)N[C@@H](CCCN=C(N)N)C(=O)N[C@@H](Cc2ccccc2)C(=O)NCC(N)=O)NC(=O)[C@H](Cc2c[nH]c3ccccc23)NC(=O)[C@H](CCCN=C(N)N)NC(=O)[C@H](Cc2ccccc2)NC(=O)[C@H](Cc2c[nH]cn2)NC1=O
- EC50 (Melanocortin receptor 4 [1]): 340 nM
- Ki (Melanocortin receptor 5 [2]): 8.8 nM
- Ki (Melanocortin receptor 3 [3]): 5.5 nM
- EC50 (Melanocortin receptor 3 [4]): 240 nM
- Ki (Melanocortin receptor 4 [5]): 9.6 nM
- EC50 (Melanocortin receptor 5 [6]): 200 nM

SMILES: CCCC[C@H](NC(=O)[C@@H](NC(=O)[C@@H](N)Cc1ccc(O)cc1)C(C)C)C(=O)NCC(=O)N1CCC[C@H]1C(=O)N[C@H](Cc1ccc2ccccc2c1)C(=O)N[C@@H](CCCN=C(N)N)C(=O)N[C@@H](Cc1c[nH]c2ccccc12)C(=O)N[C@@H](CC(=O)O)C(=O)N[C@@H](CCCN=C(N)N)C(=O)N[C@@H](Cc1ccccc1)C(=O)NCC(N)=O (H-YV[Nle]GP[d2Nal]RWDRFG-NH2)
- Activity (Melanocortin receptor 4 [7]): 100%
- Ki (Melanocortin receptor 5 [2]): 14 nM
- Ki (Melanocortin receptor 3 [3]): 0.2 nM
- Activity (Melanocortin receptor 3 [8]): 70%
- Ki (Melanocortin receptor 4 [5]): 0.22 nM

SMILES: CCCC[C@H](NC(=O)[C@@H](NC(=O)[C@@H](N)Cc1ccc(O)cc1)C(C)C)C(=O)NCC(=O)N[C@@H](Cc1c[nH]cn1)C(=O)N[C@H](Cc1ccc2ccccc2c1)C(=O)N[C@@H](CCCN=C(N)N)C(=O)N[C@@H](Cc1c[nH]c2ccccc12)C(=O)N[C@@H](CC(=O)O)C(=O)N[C@@H](CCCN=C(N)N)C(=O)N[C@@H](Cc1ccccc1)C(=O)NCC(N)=O
- Activity (Melanocortin receptor 4 [7]): 100%
- Ki (Melanocortin receptor 5 [2]): 1 nM
- Ki (Melanocortin receptor 3 [3]): 0.81 nM
- EC50 (Melanocortin receptor 3 [4]): > 10000 nM

SMILES: CC(C)[C@H](NC(=O)[C@@H](N)Cc1ccc(O)cc1)C(=O)N[C@H]1C(=O)NCC(=O)N[C@@H](Cc2c[nH]cn2)C(=O)N[C@H](Cc2ccccc2)C(=O)N[C@@H](CCCN=C(N)N)C(=O)N[C@@H](Cc2c[nH]c3ccccc23)C(=O)N[C@H](C(=O)N[C@@H](CCCN=C(N)N)C(=O)N[C@@H](Cc2ccccc2)C(=O)NCC(N)=O)CSSC1(C)C
- Activity (Melanocortin receptor 3 [8]): 77%

SMILES: CC(C)[C@H](NC(=O)[C@@H](N)Cc1ccc(O)cc1)C(=O)N[C@H]1CSSC(C)(C)[C@@H](C(=O)N[C@@H](CCCNC(=N)N)C(=O)N[C@@H](Cc2ccccc2)C(=O)NCC(N)=O)NC(=O)[C@H](Cc2c[nH]c3ccccc23)NC(=O)[C@H](CCCNC(=N)N)NC(=O)[C@H](Cc2ccccc2)NC(=O)[C@H](Cc2cnc[nH]2)NC(=O)CNC1=O (H-YVCGHFRW[Pen]RFG-NH2; disulfide 3-9)
- EC50 (Melanocortin receptor 4 [1]): > 10000 nM
- Ki (Melanocortin receptor 5 [2]): 480 nM
- Ki (Melanocortin receptor 3 [3]): 480 nM
- EC50 (Melanocortin receptor 3 [4]): > 10000 nM
- Ki (Melanocortin receptor 4 [5]): > 10000 nM
- EC50 (Melanocortin receptor 5 [6]): > 10000 nM

SMILES: CCCC[C@H](NC(=O)[C@@H](NC(=O)[C@@H](N)Cc1ccc(O)cc1)C(C)C)C(=O)N[C@H]1CSSC[C@H](C(=O)N[C@@H](CCCN=C(N)N)C(=O)N[C@@H](Cc2ccccc2)C(=O)NCC(N)=O)NC(=O)[C@H](Cc2c[nH]c3ccccc23)NC(=O)[C@H](CCCN=C(N)N)NC(=O)[C@H](Cc2ccccc2)NC(=O)[C@H](Cc2c[nH]cn2)NC1=O
- EC50 (Melanocortin receptor 4 [1]): 83 nM
- Ki (Melanocortin receptor 5 [2]): 220 nM
- Ki (Melanocortin receptor 3 [3]): 240 nM
- EC50 (Melanocortin receptor 3 [4]): 39 nM
- Ki (Melanocortin receptor 4 [5]): > 10000 nM
- EC50 (Melanocortin receptor 5 [6]): 270 nM

SMILES: CCCC[C@H](NC(=O)[C@@H](NC(=O)[C@@H](N)Cc1ccc(O)cc1)C(C)C)C(=O)NCC(=O)N[C@@H](Cc1c[nH]cn1)C(=O)N[C@@H](Cc1ccccc1)C(=O)N[C@@H](CCCN=C(N)N)C(=O)N[C@@H](Cc1c[nH]c2ccccc12)C(=O)N[C@@H](CC(=O)O)C(=O)N[C@@H](CCCN=C(N)N)C(=O)N[C@@H](Cc1ccccc1)C(=O)NCC(N)=O
- Activity (Melanocortin receptor 4 [7]): 105%
- Ki (Melanocortin receptor 4 [5]): 62 nM
